Results: ChEMBL document CHEMBL1122273, “5-sulfamoylorthanilic acids, a sulfonamide series with salidiuretic activity” (J Med Chem, 1983)

Columns and labels:
[1] = system: Canis familiaris; assay: urinary excretion collected at 1-24 hr time after oral administration in dog (four animals per dose) dosed at 0.05 mg/kg.; assay type: functional, Canis lupus familiaris, Urine
Procedure, shortened: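 Trained male beagles, four per dose, fasted 24 h with tap water ad libitum. The bladder was emptied by catheter, then 20 mL/kg tap water was given by stomach tube. Dogs were catheterized hourly with 4 mL/kg water orally each time, and the first 2 h served as control. Compound was given orally after the second catheterization. Urine volume and flame-photometric Na⁺ were measured over 1-6, 7-24 and 1-24 h.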

[2] = system: Canis familiaris; assay: sodium excretion collected at 1-6 hr time after oral administration in dog (four animals per dose) dosed at 0.39 mg/kg.; assay type: functional, Canis lupus familiaris
Procedure, shortened: (§1)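 Trained male beagles, four per dose, fasted 24 h with tap water ad libitum. After bladder emptying, given 20 mL/kg tap water by stomach tube, then 4 mL/kg at each hourly catheterization; 2 h control collection, then oral dosing. Urine volume and Na⁺ (flame photometry) reported for 1–6, 7–24 and 1–24 h post-dose periods.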

[3] = system: Canis familiaris; assay: urinary excretion collected at 7-24 hr time after oral administration in dog (four animals per dose) dosed at 0.39 mg/kg.; assay type: functional, Canis lupus familiaris, Urine
[4] = system: Canis familiaris; assay: urinary excretion collected at 1-6 hr time after oral administration in dog (four animals per dose) dosed at 3.12 mg/kg.; assay type: functional, Canis lupus familiaris, Urine
[5] = system: Canis familiaris; assay: Urinary excretion collected at 1-24 hr time after oral administration in dog (four animals per dose) at dose 1.56 mg/kg.; assay type: functional, Canis lupus familiaris, Urine; procedure, shortened: as §1
[6] = system: Canis familiaris; assay: sodium excretion collected at 7-24 hr time after oral administration in dog (four animals per dose) at dose 1.56 mg/kg.; assay type: functional, Canis lupus familiaris; procedure, shortened: as §1
[7] = system: Canis familiaris; assay: Saluretic activity in the dog measured as concentration of Na+ in urinary excretion (2 animals/dose) at (dose 12.5 mg/Kg, perorally); assay type: functional, Canis lupus familiaris, Urine
Procedure, shortened: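 Male beagles trained to rest on a table and to accept stomach tube and catheter. Food withdrawn 24 h before, tap water ad libitum. Bladder emptied by catheter, then 20 mL/kg tap water by stomach tube. Catheterized hourly up to 8 h with 4 mL/kg water orally each time; first 2 h urine served as control. Oral dosing after second catheterization. Pooled 1–6 h urine; Na⁺/K⁺ by flame photometry, Cl⁻ argentometrically.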

[8] = system: Canis familiaris; assay: sodium excretion collected at 7-24 hr time after oral administration in dog (four animals per dose) at dose 0.39 mg/kg.; assay type: functional, Canis lupus familiaris; procedure, shortened: as §1
[9] = system: Canis familiaris; assay: sodium excretion collected at 1-6 hr time after oral administration in dog (four animals per dose) at dose 0.39 mg/kg.; assay type: functional, Canis lupus familiaris; procedure, shortened: as §1
[10] = system: Canis familiaris; assay: Urinary excretion collected at 1-24 hr time after oral administration in dog (four animals per dose) at dose 6.25 mg/kg.; assay type: functional, Canis lupus familiaris, Urine; procedure, shortened: as §1
[11] = system: Canis familiaris; assay: sodium excretion collected at 7-24 hr time after oral administration in dog (four animals per dose) at dose 6.25 mg/kg.; assay type: functional, Canis lupus familiaris; procedure, shortened: as §1
[12] = system: Canis familiaris; assay: Urinary excretion collected at 7-24 hr time after oral administration in dog (four animals per dose) at dose 6.25 mg/kg.; assay type: functional, Canis lupus familiaris, Urine; procedure, shortened: as §1
[13] = system: Canis familiaris; assay: Urinary excretion collected at 1-6 hr time after oral administration in dog (four animals per dose) at dose 6.25 mg/kg.; assay type: functional, Canis lupus familiaris, Urine; procedure, shortened: as §1
[14] = system: Canis familiaris; assay: Diuretic activity in the dog (2 animals/dose) at (dose 12.5 mg/Kg), when administered perorally; assay type: functional, Canis lupus familiaris, Urine
Procedure, shortened: (§2)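 Trained male beagles, fasted 24 h with tap water ad libitum. Bladder emptied by catheter, then 20 mL/kg tap water by stomach tube, with 4 mL/kg water at each hourly catheterization up to 8 h. The first 2 h of urine served as control. Oral dosing came after the second catheterization, and 1–6 h urine was pooled. Na⁺ and K⁺ were measured by flame photometry, Cl⁻ argentometrically, in mequiv/kg.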

[15] = It is the ratio, measured as saluretic activity in the dog as concentration of Cl- in urinary excretion (dose 12.5 mg/kg, p.o.) to that of (Na+)+(K+); assay type: functional, Urine; conditions: route oral; procedure, shortened: as §2

Question: What does the source list for `CN(c1ccccc1)c1cc(NCc2ccco2)c(S(=O)(=O)[O-])cc1S(N)(=O)=O.[Na+]`?
Answer: Urinary excretion [1]: 50.6 mL/kg; Na+ excretion [2]: 5.26 mequiv kg-1; Urinary excretion [3]: 20.4 mL/kg; Urinary excretion [4]: 61.2 mL/kg

Question: For `NS(=O)(=O)c1cc(S(=O)(=O)[O-])c(NCc2ccco2)cc1Oc1ccccc1.[Na+]`, which Urinary excretion [5] is on record?
Answer: Its Urinary excretion is 78.9 mL/kg.

Question: What about the Na+ excretion [6] of the same compound?
Answer: Its Na+ excretion is 0.48 mequiv kg-1.

Question: And the Saluretic activity [7]?
Answer: Its Saluretic activity is 6.49 m equiv 6hr-1 kg-1.

Question: And the Na+ excretion [8]?
Answer: Its Na+ excretion is 0.47 mequiv kg-1.

Question: What about the Na+ excretion [9] of the same compound?
Answer: The Na+ excretion was 1.57 mequiv kg-1.

Question: And the Urinary excretion [10]?
Answer: Its Urinary excretion is 111.1 mL/kg.

Question: What about the Na+ excretion [11] of the same compound?
Answer: The Na+ excretion was 1.98 mequiv kg-1.

Question: What about the Urinary excretion [12] of the same compound?
Answer: The Urinary excretion was 38.3 mL/kg.

Question: What about the Urinary excretion [13] of the same compound?
Answer: Its Urinary excretion is 75.4 mL/kg.

Question: What about the Diuretic activity [14] of the same compound?
Answer: Its Diuretic activity is 74.3 ml kg-1 6hr-1.

Question: And the Ratio [15]?
Answer: The Ratio was 0.95.
